Bioassay records: PubChem, several laboratories
Rows were chosen to be rich in hits. Some 4.7% of all compounds tested hit in one or more screens of this group.
VIM-2 inhibitor: VIM-2 metallo-beta-lactamase inhibitors, primary screen, biochemical, epi-absorbance readout, Pseudomonas aeruginosa enzyme. purified VIM-2, nitrocefin hydrolysis, epi-absorbance fluorescence. inhibition, % at 5.6 µM. 0.89% of 290,000 active;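 active = inhibition above the mean of all tested compounds plus 3 SD, cutoff set per screening run, cut at about 7.5% in these data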;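 note: red hydrolysis product quenches plate fluorescence so inhibitors raise well fluorescence; 0% = enzyme with DMSO and 100% = DMSO without enzyme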
aSyn 5UTR inh: MLPCN primary screen, SNCA 5' untranslated region. 0.82% of 300,000 active. inhibition, % (tested at 7.5 µM). alpha-synuclein 5'UTR reporter, inhibitor activity; in the data active = inhibition above about 60%;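 note: H4 neuroglioblastoma cells stably carrying SNCA 5'UTR luciferase fusion; 0% = DMSO wells and 100% = positive control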
697 NFkB inh: inhibitors of PMA/ionomycin-induced NF-kB reporter, 697 cells, primary screen, B-cell NF-kB inhibitor project, cell-based, luminescence, uHTS | 697 B-cell NF-kB luciferase reporter, 16 h | AID 435022, 2010 | inhibition, % at 4 µM | 0.33% of 330,000 active; in the data active = inhibition above about 35%
IMP-1 inhibitor: IMP-1 metallo-beta-lactamase inhibitors, primary screen, biochemical, epi-absorbance readout, Pseudomonas aeruginosa enzyme | metallo-beta-lactamase IMP-1 (Pseudomonas aeruginosa) | purified IMP-1, nitrocefin hydrolysis, epi-absorbance fluorescence | inhibition, % at 5.6 µM | 0.45% of 290,000 active | AID 1556, 2009;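 active = inhibition above the mean plus 3 SD of all compounds in the same screening run, cut at about 4.5% in these data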;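 note: 0% = IMP-1 with DMSO and 100% = DMSO wells lacking enzyme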
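System: Purified recombinant IMP-1 metallo-beta-lactamase enzyme | Measured by: Fluorescence quenching readout, ex 480/em 530 nm | Replication: Singlicate | Incubation: 15 min preincubation plus 25 min reaction at 25 °C | Evaluation: Percent inhibition from optical density relative to buffer-blank wells | Benchmarks: DMSO with and without IMP-1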
Mdm2-MdmX inh: inhibitors of human Mdm2-MdmX association, primary screen, cell-based, luminescence, split luciferase, SaOS-2, uHTS. 3% of 330,000 active. SaOS-2 split-luciferase Mdm2/MdmX complementation. inhibition, % at 8 µM. Protein Mdm4 (Homo sapiens) + E3 ubiquitin-protein ligase Mdm2 (Homo sapiens), …;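 active = inhibition of at least 50% at 8 µM in the primary screen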
Target sequence (O15151 whole entry, looked up): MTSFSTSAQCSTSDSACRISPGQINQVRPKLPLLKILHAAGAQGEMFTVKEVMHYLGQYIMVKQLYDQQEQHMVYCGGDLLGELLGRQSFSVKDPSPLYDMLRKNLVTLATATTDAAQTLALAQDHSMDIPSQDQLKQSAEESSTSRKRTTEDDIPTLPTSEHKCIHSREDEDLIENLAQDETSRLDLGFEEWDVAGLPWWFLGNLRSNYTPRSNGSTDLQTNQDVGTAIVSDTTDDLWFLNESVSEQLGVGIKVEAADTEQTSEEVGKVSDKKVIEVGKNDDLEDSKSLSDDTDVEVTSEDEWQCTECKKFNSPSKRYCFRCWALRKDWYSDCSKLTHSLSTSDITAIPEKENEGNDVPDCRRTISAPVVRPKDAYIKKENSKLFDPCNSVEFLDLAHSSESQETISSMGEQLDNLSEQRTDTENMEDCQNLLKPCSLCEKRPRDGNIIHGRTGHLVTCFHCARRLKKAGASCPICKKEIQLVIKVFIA
Target sequence (Q00987 whole entry, looked up): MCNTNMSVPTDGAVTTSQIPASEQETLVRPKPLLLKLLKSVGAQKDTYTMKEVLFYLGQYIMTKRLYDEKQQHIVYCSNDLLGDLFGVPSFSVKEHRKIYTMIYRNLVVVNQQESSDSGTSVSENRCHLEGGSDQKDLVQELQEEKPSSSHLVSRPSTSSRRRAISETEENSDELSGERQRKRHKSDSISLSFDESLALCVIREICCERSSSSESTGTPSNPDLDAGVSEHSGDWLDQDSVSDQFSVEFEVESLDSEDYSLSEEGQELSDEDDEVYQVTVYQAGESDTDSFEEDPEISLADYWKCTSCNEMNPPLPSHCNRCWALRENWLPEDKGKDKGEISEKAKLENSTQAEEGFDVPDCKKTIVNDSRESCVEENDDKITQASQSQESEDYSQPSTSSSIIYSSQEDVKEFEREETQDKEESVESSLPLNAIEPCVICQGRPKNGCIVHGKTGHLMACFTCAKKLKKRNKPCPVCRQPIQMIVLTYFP
Jurkat NFkB inh: inhibitors of induced NF-kB luciferase reporter, primary screen, TCR NF-kB activation inhibitor project, cell-based, luminescence, uHTS. AID 435003, 2010. 0.53% of 330,000 active. inhibition, % at 4 µM. Jurkat, PMA/ionomycin-induced NF-kB luciferase reporter; in the data active = inhibition above about 50%
Jurkat NFkB conf: PMA/ionomycin-induced NF-kB reporter inhibitors, Jurkat retest, confirmation, T-cell NF-kB inhibitor project, cell-based, luminescence, single concentration; shares compounds with Jurkat NFkB inh; Jurkat NF-kB luciferase, 16 h; inhibition, % at 4 µM; 27% of 2,700 active; AID 435020, 2010;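 active = inhibition reaching about 45% at 4 µM in either replicate, limit read from the data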;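 note: plate controls were PMA/ionomycin stimulated DMSO wells for no effect and unstimulated DMSO wells for full effect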
An asterisk follows results filed as active; · = not tested or not shown.

SMILES	VIM-2 inhibitor	aSyn 5UTR inh	697 NFkB inh	IMP-1 inhibitor	Mdm2-MdmX inh	Jurkat NFkB inh	Jurkat NFkB conf
Cc1ccc(C(=O)Nc2ncccc2O)o1	·	-84	-25	·	17	-4	·
Cn1c(CC(=O)Nc2ccc(F)cc2)c(Sc2ccccc2)c2ccccc21	0	20	-40	-3	9	3	·
CCCCn1c(N)c(N(CC(C)C)C(=O)c2c(CC)noc2C)c(=O)[nH]c1=O	·	0	-2	·	9	1	·
CCCN=C1N(CC)C[C@@H]2[C@@H]3C(=O)N(C)C(=O)[C@@H]3[C@](CC)(C(=O)OC)N12	·	·	3	·	22	·	·
O=C(CSc1nnc(-c2ccccc2)c2ccccc12)NCC1CCCO1 (stereo unspecified)	0	-8	-6	-4	-9	7	·
Cc1nc2sc(C(c3ccc(Cl)cc3)N3CCN(c4ccccc4F)CC3)c(O)n2n1 (stereo unspecified)	-2	-3	-19	-2	-7	-17	·
CC(C)(C)c1ccc(C(=O)Nc2ccccc2Cl)cc1	-3	-88	-106	-3	-177	-249	-167
CCOC(=O)CC1CCCCN1C(=O)c1cc(COc2cccc3cnccc23)on1 (stereo unspecified)	-3	2	-35	-1	36	50*	72*
Cc1ccc(C(=O)Nc2ccc(N3CCCC3)cc2)cc1	-3	-160	-75	-3	-30	-84	·
c1ccc2c(c1)oc1c(Nc3ccc4c(c3)OCCO4)ncnc12	0	-142	-196	-1	5	-166	-133
CCn1c(CCCCc2n[nH]c(=S)n2CC)n[nH]c1=S	0	14	12	-5	4	-4	·
Cc1cc(Cl)ccc1NC(=S)NCc1ccc(F)cc1	-3	4	4	-4	13	2	·
Cc1ccc(N(Cc2cc3ccccc3[nH]c2=O)S(=O)(=O)c2ccccc2)cc1	0	25	-17	-2	14	85*	16
Nc1nc2n[nH]nc2c(=O)[nH]1	·	30	-52	·	36	64*	74*
Cn1c2ccccc2c(=O)c2cc(C#Cc3ccsc3)ccc21	-1	-187	-95	-2	15	-132	·
O=C(COC(=O)Cc1ccccc1F)NNC(=O)c1ccc([N+](=O)[O-])cc1	·	3	6	·	16	15	·
COc1ccc2nc(Nc3ccccc3)sc2c1	-2	-119	-132	-1	-157	-186	-117
Cc1noc(C)c1COc1ccc(CC(=O)NCc2ccccc2)cc1	2	72*	-58	-1	42	62*	47
COc1ccc(-n2cc(-c3ccc(C)cc3)[n+]3c2SCC3)cc1	2	-23	23	1	29	60*	56*
CCCCCCc1cc2cc(C(=O)NC)c(=N)oc2cc1O	1	-18	6	1	50	2	·
O=C1C(C=NCCCn2ccnc2)=C(O)c2ccccc21	1	-42	-18	-3	1	4	·
Cc1cccc(OCC(=O)Nc2cc(NC(=O)COc3cccc(C)c3C)cc(C(=O)O)c2)c1C	-3	-10	-3	-6	25	12	·
CN1C(C(=O)Nc2ccc(OC(F)(F)F)cc2)=CC(c2ccc3c(c2)OCO3)=NS1(=O)=O	-1	-18	2	-2	15	13	·
Cc1ccccc1SCC(=O)NNC(=O)c1ccccc1O	-6	-52	-12	-3	35	-10	·
CCOc1ccc(C(=O)Nc2ccc(NC(=O)c3ccco3)c(Cl)c2)cc1Br	-3	13	11	-2	4	-2	·
SMILES	VIM-2 inhibitor	aSyn 5UTR inh	697 NFkB inh	IMP-1 inhibitor	Mdm2-MdmX inh	Jurkat NFkB inh	Jurkat NFkB conf
CC(C)(C)OC(=O)NCCCCCc1cn(CC(=O)NCCCCCCCCCCC(=O)N2CCN(C(=O)OC(C)(C)C)CC2)nn1	·	·	-13	·	0	55*	56*
COc1ccc(-c2cc(C(=O)N3CCN(c4ccccc4)CC3)c3ccccc3n2)cc1	0	-35	-52	-3	37	60*	-11
COc1cc(C(=O)Nc2ccc3c(c2)C(=O)c2ccccc2C3=O)cc(OC)c1OC	0	7	·	-4	·	·	·
O=C(O)c1ccc(/C=N\Nc2ccccn2)cc1	·	-79	-52	·	11	-27	·
c1ccc(Cn2ccc(-c3cnc(-c4ccccc4)s3)n2)cc1	-1	-106	-192	-2	-132	-154	-95
C=CCNC(=O)c1cc(-c2ccc(Br)cc2)on1	1	-101	-116	-4	-77	-177	-58
COc1ccc(C(=O)NN/C(=N/S(=O)(=O)c2ccc(C)cc2)c2ccccc2)cc1	-1	-81	-192	-3	-184	-181	-107
O=C(OC1CCOC1=O)c1cccc(S(=O)(=O)Nc2cccc(Cl)c2)c1 (stereo unspecified)	-1	18	4	-2	20	2	·
COC(=O)c1cc(OC)c(OC)cc1NC(=S)NC(=O)c1ccco1	-1	20	-18	-1	17	85*	-2
COc1ccc(C2c3[nH]c4ccccc4c3CCN2C(=O)c2ccc(=O)n(C)n2)c(F)c1 (stereo unspecified)	1	6	-29	-1	-11	-35	·
CC1CCN(C(=O)CN2C(=O)NC(C)(c3ccc4ccccc4c3)C2=O)CC1 (stereo unspecified)	·	·	11	·	-14	59*	35
Cc1ccc(S(=O)(=O)NCc2ccncc2)c(C)c1C	1	-8	31	-1	11	62*	68*
Cc1ccc(NC(=O)Nc2ccc3c(c2)OCO3)cc1F	-1	-109	-104	-3	-110	-174	-52
CCOC(=O)c1sc(=NC(=O)c2cccc(C)c2)n(C)c1C	-5	-151	-114	-3	-67	-186	-109
Cc1ccc(C)c(C(=O)CN2C(=O)NC3(CCC(C)CC3)C2=O)c1 (stereo unspecified)	-1	14	-68	1	18	64*	8
COc1ccccc1C(=O)Nc1nc2cc3c(cc2s1)OCCO3	-1	-64	-194	0	-225	-160	-98
O=C(Nc1ccc2c(c1)OCO2)c1ccc(Br)s1	-4	-240	-77	-2	-197	-178	-85
COc1ccc(CNCC(=O)Nc2ccccc2-n2cccc2)cc1	-4	27	-28	-3	46	68*	13
O=C(/C=C\Nc1cccc(F)c1)c1cccs1	1	-28	-177	-1	-147	-174	-54
O=C1/C(=C\c2cccs2)Sc2ccc3ccccc3c21	-2	-165	-155	-1	-146	-157	-91
O=C(Nc1cnn(Cc2ccc(Cl)cc2)c1)c1ccc([N+](=O)[O-])cc1	-4	22	-5	-3	13	7	·
COc1ccc(-c2nnc(SCC(=O)Nc3ccccc3OC)o2)cc1	6	-145	-44	0	-210	-183	-18
